From ChEMBL document CHEMBL4118206, “Synthesis, characterization and cytotoxicity studies of 1,2,3-triazoles and 1,2,4-triazolo [1,5-a] pyrimidines in human breast cancer cells” (Bioorg Med Chem Lett, 2018)
Calls of active or inactive are those of the source. The rule behind the calls is not given here.

Tests used:
MCF7 [1] = assay: Cytotoxicity against human MCF7 cells assessed as cell growth inhibition after 72 hrs by alamar blue assay; type: functional, cell-based; details: MCF7, 72 h
MDA-MB-231 [2] = assay: Cytotoxicity against human MDA-MB-231 cells assessed as cell growth inhibition after 72 hrs by alamar blue assay; type: functional, cell-based; details: MDA-MB-231, 72 h
MDA-MB-231 [3] = assay: Cytotoxicity against human MDA-MB-231 cells assessed as cell growth inhibition at 25 uM after 72 hrs by alamar blue assay; type: functional, cell-based
MCF7 [4] = assay: Cytotoxicity against human MCF7 cells assessed as cell growth inhibition at 25 uM after 72 hrs by alamar blue assay; type: functional, cell-based
How it was run: (§1)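 MCF7 cells were seeded at 5000 per well. After 24 h they were exposed to 25 µM compound. Viability was read with AlamarBlue after a 4 h reagent incubation at 24, 48 and 72 h of treatment.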

BT-474 = assay: Cytotoxicity against human BT474 cells assessed as cell growth inhibition after 72 hrs by alamar blue assay; type: functional, cell-based; details: BT-474, 72 h
[5] = biological target: Vascular endothelial growth factor receptor 1 (Homo sapiens) (UniProt P17948); assay: Inhibition of VEGFR1 in human MCF7 cells assessed as downregulation of protein expression after 48 hrs by Western blot method; type: cell-based
How it was run: (§2)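 MCF7 cells were seeded at 300,000 per 6 cm dish in RPMI + 10% FBS and grown 24 h. They were then treated in RPMI + 2% FBS for 48 h, harvested and immunoblotted at 40 µg protein per lane. Blots were probed with primary antibodies against VEGFR1 and β-actin.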

MCF7 [6] = assay: Effect on beta-actin protein expression in human MCF7 cells at 5 to 15 uM after 48 hrs by Western blot method; type: ADME, cell-based; details: mcf7, 48 h; how it was run: as §2
[7] = biological target: Vascular endothelial growth factor receptor 1 (Homo sapiens) (UniProt P17948); assay: Inhibition of VEGFR1 in human MCF7 cells assessed as downregulation of protein expression at 5 uM after 48 hrs by Western blot method relative to beta-actin; type: cell-based; how it was run: as §2
[8] = biological target: Vascular endothelial growth factor receptor 1 (Homo sapiens) (UniProt P17948); assay: Inhibition of VEGFR1 in human MCF7 cells assessed as downregulation of protein expression at 10 uM after 48 hrs by Western blot method relative to beta-actin; type: cell-based; how it was run: as §2
[9] = biological target: Vascular endothelial growth factor receptor 1 (Homo sapiens) (UniProt P17948); assay: Inhibition of VEGFR1 in human MCF7 cells assessed as downregulation of protein expression at 15 uM after 48 hrs by Western blot method relative to beta-actin; type: cell-based; how it was run: as §2
Ishikawa = assay: Cytotoxicity against human Ishikawa cells assessed as cell growth inhibition after 72 hrs by alamar blue assay; type: functional, cell-based
MCF7 [10] = assay: Cytotoxicity against human MCF7 cells assessed as cell growth inhibition at 25 uM by alamar blue assay; type: functional, cell-based; details: TDE = time-dependent effect; how it was run: as §1
MCF7 [11] = assay: Effect on beta-actin protein expression in human MCF7 cells at 0.5 to 2 uM after 48 hrs by Western blot method; type: ADME, cell-based; details: mcf7, 48 h; how it was run: as §2
[12] = biological target: Vascular endothelial growth factor receptor 1 (Homo sapiens) (UniProt P17948); assay: Inhibition of VEGFR1 in human MCF7 cells assessed as downregulation of protein expression at 0.5 uM after 48 hrs by Western blot method relative to beta-actin; type: cell-based; how it was run: as §2
[13] = biological target: Vascular endothelial growth factor receptor 1 (Homo sapiens) (UniProt P17948); assay: Inhibition of VEGFR1 in human MCF7 cells assessed as downregulation of protein expression at 1 uM after 48 hrs by Western blot method relative to beta-actin; type: cell-based; how it was run: as §2
[14] = biological target: Vascular endothelial growth factor receptor 1 (Homo sapiens) (UniProt P17948); assay: Inhibition of VEGFR1 in human MCF7 cells assessed as downregulation of protein expression at 2 uM after 48 hrs by Western blot method relative to beta-actin; type: cell-based; how it was run: as §2

Chain of Vascular endothelial growth factor receptor 1 (Homo sapiens) (P17948 whole entry): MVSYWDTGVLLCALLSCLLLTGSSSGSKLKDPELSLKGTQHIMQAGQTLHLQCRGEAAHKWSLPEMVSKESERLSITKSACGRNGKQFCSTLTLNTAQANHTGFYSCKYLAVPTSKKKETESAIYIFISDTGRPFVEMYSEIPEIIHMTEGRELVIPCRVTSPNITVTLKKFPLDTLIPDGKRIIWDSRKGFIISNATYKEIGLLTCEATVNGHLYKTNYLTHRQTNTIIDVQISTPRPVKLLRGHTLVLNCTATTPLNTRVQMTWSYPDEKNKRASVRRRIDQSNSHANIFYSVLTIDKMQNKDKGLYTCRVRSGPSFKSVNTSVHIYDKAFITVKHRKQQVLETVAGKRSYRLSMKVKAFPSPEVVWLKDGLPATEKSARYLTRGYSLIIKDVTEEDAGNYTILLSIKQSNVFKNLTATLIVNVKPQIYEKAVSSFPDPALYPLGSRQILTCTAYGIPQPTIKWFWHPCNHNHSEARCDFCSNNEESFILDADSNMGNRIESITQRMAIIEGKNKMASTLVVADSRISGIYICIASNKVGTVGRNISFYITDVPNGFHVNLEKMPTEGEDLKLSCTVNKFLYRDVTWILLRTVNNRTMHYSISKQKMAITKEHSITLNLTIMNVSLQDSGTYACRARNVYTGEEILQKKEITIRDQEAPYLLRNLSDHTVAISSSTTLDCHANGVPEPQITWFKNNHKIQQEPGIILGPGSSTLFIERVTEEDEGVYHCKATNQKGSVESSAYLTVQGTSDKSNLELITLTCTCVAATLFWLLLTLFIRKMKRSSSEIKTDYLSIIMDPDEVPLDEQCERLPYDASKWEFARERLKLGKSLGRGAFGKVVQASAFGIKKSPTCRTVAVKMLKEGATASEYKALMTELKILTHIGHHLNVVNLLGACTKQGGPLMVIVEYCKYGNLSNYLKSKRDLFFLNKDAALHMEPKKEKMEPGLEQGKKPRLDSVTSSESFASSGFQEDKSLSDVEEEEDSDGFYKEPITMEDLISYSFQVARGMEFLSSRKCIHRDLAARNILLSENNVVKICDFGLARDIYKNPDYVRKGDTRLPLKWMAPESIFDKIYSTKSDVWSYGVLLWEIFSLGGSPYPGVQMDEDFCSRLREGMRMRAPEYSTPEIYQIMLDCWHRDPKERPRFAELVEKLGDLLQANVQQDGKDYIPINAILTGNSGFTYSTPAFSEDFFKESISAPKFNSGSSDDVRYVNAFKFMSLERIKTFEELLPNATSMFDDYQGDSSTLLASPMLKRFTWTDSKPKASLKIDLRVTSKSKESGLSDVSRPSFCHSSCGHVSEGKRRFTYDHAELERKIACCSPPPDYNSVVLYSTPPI

Row | SMILES | IC50 (MCF7 [1]) [µM] | IC50 (MDA-MB-231 [2]) [µM] | growth inhibition (GI) (MDA-MB-231 [3]) | growth inhibition (GI) (MCF7 [4]) | also measured
1 | Clc1ccccc1-c1ccccc1-c1ccn2ncnc2n1 | > 100 | > 100 | inactive | inactive | –
2 | c1ccc(-c2ccc(-n3cc(-c4ccccc4)nn3)cc2)cc1 | < 50 | – | – | – | –
3 | CCOc1cc(F)ccc1-c1ccn2ncnc2n1 | 93.8 | 50.3 | inactive | inactive | –
4 | COc1ccc(F)cc1-c1ccc(-n2cc(-c3ccccc3)nn2)cc1 | < 50 | – | – | – | –
5 | Fc1ccc(Cl)cc1-c1ccc(-n2cc(-c3ccccc3)nn2)cc1 | < 50 | – | – | – | –
6 | Fc1ccc(-c2ccn3ncnc3n2)cn1 | > 100 | > 100 | inactive | inactive | –
7 | COc1ccc(F)cc1-c1ccn2ncnc2n1 | > 100 | > 100 | inactive | inactive | –
8 | c1ccc(-c2cn(-c3ccc(-c4cc5ccccc5s4)cc3)nn2)cc1 | 14.4 | – | – | – | IC50 (BT-474): < 50 µM; inhibition [5]: Dose-dependent effect; Activity (MCF7 [6]): Non-Toxic; fold change (FC) [7]: 0.8; fold change (FC) [8]: 0.7; fold change (FC) [9]: 0.63
9 | Clc1ccccc1-c1ccn2ncnc2n1 | > 100 | > 100 | inactive | inactive | –
10 | Cc1ccccc1-c1ccc(-n2cc(-c3ccccc3)nn2)cc1 | < 50 | – | – | – | –
11 | N#Cc1cncc(-c2ccn3ncnc3n2)c1 | – | > 100 | inactive | inactive | –
12 | c1ccc(-c2ccn3ncnc3n2)cc1 | 3.91 | > 100 | inactive | – | –
13 | Clc1ccccc1-c1ccc(-n2cc(-c3ccccc3)nn2)cc1 | < 50 | – | – | – | –
14 | Fc1ccc(Cl)cc1-c1ccn2ncnc2n1 | – | > 100 | inactive | inactive | –
15 | CS(=O)(=O)c1cccc(-c2ccc(-n3cc(-c4ccccc4)nn3)cc2)c1 | < 50 | – | – | – | –
16 | N#Cc1cncc(-c2ccc(-n3cc(-c4ccccc4)nn3)cc2)c1 | < 50 | – | – | – | –
17 | CCOc1cc(F)ccc1-c1ccc(-n2cc(-c3ccccc3)nn2)cc1 | 1.69 | 4.81 | – | – | IC50 (Ishikawa): 1.97 µM; IC50 (BT-474): 4.08 µM; growth inhibition (GI) (MCF7 [10]): Tde; inhibition [5]: Dose-dependent effect; Activity (MCF7 [11]): Non-Toxic; fold change (FC) [12]: 0.8; fold change (FC) [13]: 0.29; fold change (FC) [14]: 0.54
